Measured values taken from ChEMBL document CHEMBL4689842, “EUbOPEN Chemogenomics Library wave 1” (2021).
Where “and” joins values, the source holds several entries; their conditions need not be identical. Identical values can stand only once.

System: HEK-293T
Test: Multiplex assay against HEK293T;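 as to Population Tubulin-Different-Phenotype (%): share of the cells with healthy nuclei that show this phenotype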
Format: toxicity, cell-based
Details: human, 1 µM, compound concentration 1 uM
Procedure, shortened: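 Hoechst33342, BioTracker Green Microtubule Cytoskeleton Dye, MitoTracker Red and Annexin V Alexa Fluor 680 were added to live cells at seeding, and imaging on a CQ1 microscope at 37°C and 5% CO2 followed compound addition. Gating by CellPathfinder machine learning separated cells into Hoechst high-intensity objects or normal cells, then normal cells into healthy, pyknosed or fragmented nuclei, then pyknosed cells into mitotic or apoptotic. Per cents of healthy-nucleus cells are reported for the tubulin, mitochondrial-mass and membrane-permeability phenotypes.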

CC(C)C(=O)Nc1n[nH]c2cc(-c3cccc(NS(=O)(=O)C4CC4)c3)ccc12
Population Apoptotic (%) (12 h, replicate 1): 21% | Population Fragmented Nuclei (%) (12 h, replicate 1): 16% and 10% | Population Healthy Nuclei (%) (12 h, replicate 1): 61% and 63% | Population Hoechst High Intensity Objects (%) (12 h, replicate 1): 10% and 14% | Population Membrane Permeable-Phenotype (%) (12 h, replicate 1): 4% | Population Mitochondria Different-Phenotype (%) (12 h, replicate 1): 4% and 6% | Population Mitotic Cells (%) (12 h, replicate 1): 78% | Population Normal (%) (12 h, replicate 1): 89% and 85% | Population Pyknosed Nuclei (%) (12 h, replicate 1): 22% and 25% | Population Tubulin-Different-Phenotype (%) (12 h, replicate 1): 1% and 4% | Total Cell Count (12 h, replicate 1): 541 and 686 | Population Apoptotic (%) (12 h, replicate 2): 12% and 8% | Population Fragmented Nuclei (%) (12 h, replicate 2): 4% and 6% | Population Healthy Nuclei (%) (12 h, replicate 2): 85% and 89% | Population Hoechst High Intensity Objects (%) (12 h, replicate 2): 3% and 1% | Population Membrane Permeable-Phenotype (%) (12 h, replicate 2): 1% | Population Mitochondria Different-Phenotype (%) (12 h, replicate 2): 13% and 7% | Population Mitotic Cells (%) (12 h, replicate 2): 87% and 91% | Population Normal (%) (12 h, replicate 2): 96% and 98% | Population Pyknosed Nuclei (%) (12 h, replicate 2): 9% and 4% | Population Tubulin-Different-Phenotype (%) (12 h, replicate 2): 7% | Total Cell Count (12 h, replicate 2): 1247 and 1614 | Population Apoptotic (%) (24 h, replicate 1): 14% and 20% | Population Fragmented Nuclei (%) (24 h, replicate 1): 11% | Population Healthy Nuclei (%) (24 h, replicate 1): 80% and 75% | Population Hoechst High Intensity Objects (%) (24 h, replicate 1): 6% and 10% | Population Membrane Permeable-Phenotype (%) (24 h, replicate 1): 8% and 6% | Population Mitochondria Different-Phenotype (%) (24 h, replicate 1): 3% and 5% | Population Mitotic Cells (%) (24 h, replicate 1): 85% and 79% | Population Normal (%) (24 h, replicate 1): 93% and 89% | Population Pyknosed Nuclei (%) (24 h, replicate 1): 8% and 13% | Population Tubulin-Different-Phenotype (%) (24 h, replicate 1): 4% and 8% | Total Cell Count (24 h, replicate 1): 620 and 701 | Population Apoptotic (%) (24 h, replicate 2): 4% and 12% | Population Fragmented Nuclei (%) (24 h, replicate 2): 22% and 8% | Population Healthy Nuclei (%) (24 h, replicate 2): 76% and 86% | Population Hoechst High Intensity Objects (%) (24 h, replicate 2): 3% and 4% | Population Membrane Permeable-Phenotype (%) (24 h, replicate 2): 5% and 2% | Population Mitochondria Different-Phenotype (%) (24 h, replicate 2): 1% and 6% | Population Mitotic Cells (%) (24 h, replicate 2): 95% and 87% | Population Normal (%) (24 h, replicate 2): 96% and 95% | Population Tubulin-Different-Phenotype (%) (24 h, replicate 2): 15% | Total Cell Count (24 h, replicate 2): 2835 and 1472
